High-throughput results as filed in PubChem.
Hits are enriched below; roughly 2.8% of the tested compounds scored in any of these assays.
NCF1 inh: blocks human p47phox regulatory protein of NADPH oxidases. P14598. p47phox/p22phox peptide binding, fluorescence polarization, 2 h. inhibition, % at 24.7 µM. 220,000 tested, 0.53% active;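 note: 0% = p47phox with labelled peptide and 100% = labelled peptide alone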
Target sequence (P14598 whole entry, looked up): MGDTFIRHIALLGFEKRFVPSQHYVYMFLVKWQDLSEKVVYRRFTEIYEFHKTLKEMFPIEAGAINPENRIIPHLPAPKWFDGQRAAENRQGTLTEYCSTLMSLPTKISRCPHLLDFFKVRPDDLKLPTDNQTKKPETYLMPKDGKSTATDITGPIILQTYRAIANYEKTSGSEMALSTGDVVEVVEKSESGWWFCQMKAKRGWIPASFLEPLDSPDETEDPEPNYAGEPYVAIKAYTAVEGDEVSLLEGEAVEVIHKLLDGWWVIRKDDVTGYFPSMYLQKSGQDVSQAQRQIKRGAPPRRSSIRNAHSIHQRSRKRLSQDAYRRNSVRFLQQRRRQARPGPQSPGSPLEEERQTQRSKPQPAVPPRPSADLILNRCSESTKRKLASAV
14-3-3 Bad PPI: disrupts binding of bovine 14-3-3 zeta to phospho-Bad peptide | P63103 | inhibition, % at 21.7 µM | TR-FRET 14-3-3zeta/Dy647-pBad peptide displacement, 1 h | 220,000 tested, 0.71% active | AID 781;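 active = inhibition above about 70%, limit read from the data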;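 note: 0% = full 14-3-3 plus peptide FRET controls and 100% = background without 14-3-3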
Target sequence (P63103 whole entry, looked up): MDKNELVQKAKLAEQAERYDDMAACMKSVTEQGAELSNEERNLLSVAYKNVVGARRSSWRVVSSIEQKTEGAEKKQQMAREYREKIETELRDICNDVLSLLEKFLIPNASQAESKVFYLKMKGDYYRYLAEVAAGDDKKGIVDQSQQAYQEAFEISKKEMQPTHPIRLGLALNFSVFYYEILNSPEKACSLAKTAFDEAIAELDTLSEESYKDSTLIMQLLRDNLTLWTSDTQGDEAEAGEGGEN
eIF4E-4G inh: inhibitors of eIF4E and eIF4G interaction in translation initiation. P63073+Q04637. TR-FRET eIF4E-eIF4GI(517-606) binding, 2 h. inhibition, % at 21.7 µM. 220,000 tested, 0.37% active;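 note: 0% = full FRET control wells and 100% = background wells lacking eIF4GI fragment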
Wee1 degr inh: human Wee1 degradation inhibition, primary screen; P30291; HeLa Luc-Wee1K328M stability, luciferase luminescence; 100% = proteasome inhibitor MG132 effect; reporter increase, % at 5 µM; 220,000 tested, 1.2% active; AID 1321;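 active = activation above the mean of all tested compounds plus 3 SD, set per screening run, cut at about 8.8% in these data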;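 note: cells exposed to compound for 20 h before luminescence read; 0% = DMSO alone and 100% = MG132 at 30 µM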
RBBP9 inhibitor: blocks human serine hydrolase RBBP9 | 220,000 tested, 0.2% active | inhibition, % at 7.94 µM | AID 1515 | recombinant RBBP9, FP-Rh probe fluorescence polarization;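 active = inhibition above the campaign mean of all tested compounds plus 3 SD, cut at about 14% in these data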;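 note: plate controls were DMSO wells with RBBP9 for no effect and wells lacking RBBP9 protein for full effect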
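System: RBBP9 protein / Quantity: 2.5 µM RBBP9 dispensing solution, before mixing / Also added: Serine-hydrolase probe FP-Rh, 375 nM pre-mixing / Dosing: 7.94 µM single dose, 0.794% DMSO / Timing: enzyme-compound preincubation 30 min, then probe labeling 45 min, 25 °C / Signal: FP readout at 525/598 nm / Controls: DMSO-treated enzyme wells and wells lacking RBBP9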
The depositor's hits bear a star; [ ] = another dose, or the depositor's remark.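 Rule for the calls, unless noted: active = inhibition above about 30% (limit read from the data); inactive = the rest.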

Screening COc1cc(CCC(=O)Nc2ccc(Cl)c(C(F)(F)F)c2)cc(OC)c1OC returned NCF1 inh -5.9, 14-3-3 Bad PPI 75.4*[fluorescence artefact?], eIF4E-4G inh 1.6, Wee1 degr inh 1.6 and RBBP9 inhibitor -2.3.
Screening CCN(c1ccccc1)S(=O)(=O)c1ccc(Cl)c(NC(=O)CSc2ncn[nH]2)c1 returned NCF1 inh -29.4, 14-3-3 Bad PPI -0.3, eIF4E-4G inh 2.4, Wee1 degr inh 0.8 and RBBP9 inhibitor -5.2.
Cc1ccc(-c2cc(C(=O)O)c3cc(Br)ccc3n2)o1 was read as NCF1 inh -0.7, 14-3-3 Bad PPI 6.4, eIF4E-4G inh 7.5, Wee1 degr inh 9.0* and RBBP9 inhibitor 0.1.
`COc1cccc(/C=C/C(=O)OCC(=O)NCC2CCCO2)c1OC` (stereo unspecified) gave NCF1 inh 0.3, 14-3-3 Bad PPI 10.1, eIF4E-4G inh -4.8, Wee1 degr inh 3.5 and RBBP9 inhibitor 2.0.
Screening CN(C)CCCNS(=O)(=O)c1ccc(Cl)s1 returned NCF1 inh 7.0, 14-3-3 Bad PPI 5.0, eIF4E-4G inh 2.6, Wee1 degr inh 0.7 and RBBP9 inhibitor -11.2.
For CC(Oc1ccccc1F)C(=O)Nc1ccc2ccccc2c1 (stereo unspecified) the results were NCF1 inh 4.2, 14-3-3 Bad PPI -2.3, eIF4E-4G inh 3.8, Wee1 degr inh 9.3* and RBBP9 inhibitor 1.8.
Screening Fc1cccc(C2CCCCN2Cc2nc(C3CC3)no2)c1 (stereo unspecified) returned NCF1 inh -8.7, 14-3-3 Bad PPI -8.7, eIF4E-4G inh 1.0, Wee1 degr inh -4.1 and RBBP9 inhibitor -4.6.
O=C(N/N=C/c1ccccc1Cl)c1[nH]c2ccc(Br)cc2c1-c1ccccc1 was read as NCF1 inh -14.7, 14-3-3 Bad PPI 9.5, eIF4E-4G inh -6.0, Wee1 degr inh 11.5* and RBBP9 inhibitor -11.6.
`O=C(O)CSc1nnc(COc2cccc3cccnc23)n1-c1cccc(C(F)(F)F)c1` gave NCF1 inh -16.4, 14-3-3 Bad PPI -4.7, eIF4E-4G inh 68.3*, Wee1 degr inh 3.6 and RBBP9 inhibitor -6.9.
C=CCNC(=O)/C(C#N)=C/c1cc(Br)ccc1OC was read as NCF1 inh 2.3, 14-3-3 Bad PPI -8.8, eIF4E-4G inh -1.4, Wee1 degr inh 10.6* and RBBP9 inhibitor 5.0.
`Cc1nc(C(Cl)(Cl)Cl)nc2[nH]ccc(=O)c12` gave NCF1 inh -14.2, 14-3-3 Bad PPI 5.9, eIF4E-4G inh 8.1, Wee1 degr inh 2.7 and RBBP9 inhibitor -1.4.
Screening N#Cc1nc(-c2ccccc2)oc1NCC1CCCO1 (stereo unspecified) returned NCF1 inh -16.6, 14-3-3 Bad PPI -1.1, eIF4E-4G inh 0.2, Wee1 degr inh 1.9 and RBBP9 inhibitor -11.8.
For CCOC(=O)c1c(NC(=O)CSc2nnc(C)o2)sc(C)c1C the results were NCF1 inh 1.2, 14-3-3 Bad PPI 9.9, eIF4E-4G inh -7.2, Wee1 degr inh 9.8* and RBBP9 inhibitor 3.4.
`CCOC(=O)c1sc(NC(=O)C(C)Sc2nnc(N)s2)nc1C` (stereo unspecified) gave NCF1 inh -4.0, 14-3-3 Bad PPI -4.3, eIF4E-4G inh -1.6, Wee1 degr inh 1.0 and RBBP9 inhibitor -5.6.
Cc1ccc(S(=O)(=O)CC(=O)c2cc(C)c(O)c(C)c2)cc1 was read as NCF1 inh 5.2, 14-3-3 Bad PPI -4.0, eIF4E-4G inh 4.0, Wee1 degr inh -2.6 and RBBP9 inhibitor 3.1.
For O=C1NN(c2cccc(Br)c2)C(=O)/C1=C/c1ccc(-c2cc([N+](=O)[O-])ccc2O)o1 the results were NCF1 inh -1.9, 14-3-3 Bad PPI 79.5*, eIF4E-4G inh 34.3*, Wee1 degr inh -2.4 and RBBP9 inhibitor -0.3.
O=C(CSc1nnc(NC(=O)c2c(F)cccc2F)s1)Nc1ccc(F)cc1 was read as NCF1 inh -9.9, 14-3-3 Bad PPI -5.9, eIF4E-4G inh 1.9, Wee1 degr inh 10.2* and RBBP9 inhibitor 3.1.
Screening O=C(O)c1ccn(Cn2cnc3ccccc32)n1 returned NCF1 inh 7.8, 14-3-3 Bad PPI 75.8*, eIF4E-4G inh -4.6, Wee1 degr inh -1.1 and RBBP9 inhibitor -7.8.
COc1ccc(NC(=O)CSc2nnc(-c3cccnc3)n2C)cc1 was read as NCF1 inh 3.9, 14-3-3 Bad PPI 0.1, eIF4E-4G inh -3.3, Wee1 degr inh -0.8 and RBBP9 inhibitor 4.9.
For COc1ccc(CNC(=O)c2csc(Cc3ccc(OC)cc3)n2)cc1 the results were NCF1 inh -7.3, 14-3-3 Bad PPI -3.8, eIF4E-4G inh 1.6, Wee1 degr inh -1.4 and RBBP9 inhibitor -2.9.
Screening COc1cccc(CN2CCN(Cc3nc4c(s3)CCCC4)CC2CCO)c1 (stereo unspecified) returned NCF1 inh -17.3, 14-3-3 Bad PPI -1.3, eIF4E-4G inh 1.0, Wee1 degr inh 10.1* and RBBP9 inhibitor -5.9.
`CCCCc1c(C)nc2c(OC)cccc2c1SCCC(=O)O` gave NCF1 inh 33.5*, 14-3-3 Bad PPI -8.9, eIF4E-4G inh -3.3, Wee1 degr inh -2.8 and RBBP9 inhibitor -7.7.
Screening CC(=O)c1c(C)[nH]c(C(=O)N2CCCCCC2)c1C returned NCF1 inh -11.6, 14-3-3 Bad PPI 6.4, eIF4E-4G inh 2.4, Wee1 degr inh 8.9* and RBBP9 inhibitor -7.3.
`COc1ccc(CN2CCN(S(=O)(=O)c3ccc(F)cc3)CC2)cc1OC` gave NCF1 inh -3.5, 14-3-3 Bad PPI 70.4*, eIF4E-4G inh -2.9, Wee1 degr inh -0.8 and RBBP9 inhibitor 2.6.
Screening O=C(O)c1ccc2c(c1)C(=O)N(c1cccc(-c3nc4ccccc4s3)c1)C2=O returned NCF1 inh -14.8, 14-3-3 Bad PPI 1.6, eIF4E-4G inh 46.3*, Wee1 degr inh 11.1* and RBBP9 inhibitor -3.8.
`COc1ccc(S(=O)(=O)NC(C)(C)C)cc1-c1nnc2c3ccccc3c(C)nn12` gave NCF1 inh -3.4, 14-3-3 Bad PPI 10.2, eIF4E-4G inh 3.5, Wee1 degr inh 0.5 and RBBP9 inhibitor -3.9.
For Cc1ccc(O)c(C(=O)/C=C/c2ccc3c(c2)OCCCO3)c1 the results were NCF1 inh 2.7, 14-3-3 Bad PPI 12.1, eIF4E-4G inh 0.7, Wee1 degr inh 9.2* and RBBP9 inhibitor 5.6.
`Cc1nn(Cc2ccccc2Cl)c(Cl)c1C(=O)NCCc1ccccc1` gave NCF1 inh 10.4, 14-3-3 Bad PPI -5.2, eIF4E-4G inh -5.5, Wee1 degr inh 10.2* and RBBP9 inhibitor 2.9.
Cn1c(SCC(=O)Nc2cc(S(=O)(=O)N3CCOCC3)ccc2N2CCOCC2)nnc1-c1ccncc1 was read as NCF1 inh -7.8, 14-3-3 Bad PPI -3.9, eIF4E-4G inh 1.9, Wee1 degr inh -2.2 and RBBP9 inhibitor -2.5.
For Cc1cc(Br)c(OCC(=O)NN)c2c1CCC2 the results were NCF1 inh -5.4, 14-3-3 Bad PPI -7.9, eIF4E-4G inh -2.2, Wee1 degr inh 2.6 and RBBP9 inhibitor 5.7.
Screening CN(Cc1ccccc1Cl)C(=O)c1cnccc1C(F)(F)F returned NCF1 inh 10.5, 14-3-3 Bad PPI 0.4, eIF4E-4G inh 8.7, Wee1 degr inh 0.2 and RBBP9 inhibitor -8.7.
`Cc1cc(=O)[nH]c(SCC(=O)c2c(N)n(C)c(=O)n(C)c2=O)n1` gave NCF1 inh -8.0, 14-3-3 Bad PPI 11.3, eIF4E-4G inh 2.5, Wee1 degr inh 2.4 and RBBP9 inhibitor 2.4.
